High-throughput results (PubChem BioAssay)
An excerpt weighted towards active compounds, which were near 2.1% of everything screened.
STEP inh – STEP phosphatase inhibitors, primary screen, biochemical, fluorescence intensity, uHTS; Tyrosine-protein phosphatase non-receptor type 5 (Homo sapiens), P54829; recombinant STEP, OMFP fluorogenic substrate; inhibition, % at 20 µM; hit rate 0.25% among 360,000; AID 588621, 2011;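 active = inhibition at 20 µM, scaled per plate between control wells, above about 37%, limit read from the data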;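 also: 0% = DMSO with enzyme and substrate and 100% = substrate only without enzyme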
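medium = Bis-Tris buffer pH 6.0, 2.5 mM DTT, 0.005% Tween 20 | test system = STEP (striatal-enriched tyrosine phosphatase) enzyme, cell-free | measure = normalized % inhibition | compound dosing = 20 µM, 1% DMSO | also added = 25 µM OMFP | schedule = reaction 20 min, ambient temperature | measured by = fluorescence read at 480 nm ex / 540 nm em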
GRK2 aptamer HTS – compounds blocking aptamer binding on GRK2 – biochemical, human GRK2, bead flow cytometry, HTS, primary screen; Beta-adrenergic receptor kinase 1 (Homo sapiens), P25098; FAM-aptamer displacement from GRK2; inhibition of aptamer binding, % at 10 µM; hit rate 0.59% among 330,000; AID 488847, 2010;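 active = inhibition of aptamer binding above 40%, roughly 3 SD of noise, on plates passing a quality check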;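 also: median bead fluorescence of bound FAM aptamer so fluorescent compounds give negative values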
LMPTP block – LMPTP phosphatase inhibitors, primary screen, biochemical, fluorescence intensity, uHTS | inhibition, % at 20 µM | recombinant LMPTP-A, OMFP fluorogenic substrate | hit rate 0.22% among 360,000 | Low molecular weight phosphotyrosine protein phosphatase (Homo sapiens), P24666;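 active = compounds that cut the enzyme signal by at least half of the control window in the single-dose screen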;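 also: plate controls were DMSO wells with enzyme plus substrate for no effect and substrate without enzyme for full effect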
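Test system: LMPTP-A phosphatase enzyme; input: 0.625 nM LMPTP-A final; reagent: OMFP substrate, 400 µM final; compound dosing: 20 µM single dose, 3% DMSO; incubation: 50 min dark incubation at room temperature; measured by: endpoint fluorescence intensity from OMFP dephosphorylation; measure: % inhibition relative to no-enzyme and uninhibited control wells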
SUMO1-SIM PPI – modulators of SUMO1 protein-protein interactions, primary screen, biochemical, uHTS. Small ubiquitin-related modifier 1 (Homo sapiens), P63165. SUMO1 binding to a labelled peptide, TR-FRET, 1 h. AID 602429, 2012. inhibition, % at 20 µM. hit rate 0.33% among 360,000; in the data active = inhibition above about 37%
Scp-1 inhibitor – Scp-1 phosphatase inhibitors, primary screen, biochemical, colorimetric, uHTS; inhibition, % at 20 µM; hit rate 0.88% among 340,000; Recombinant Scp1, phosphopeptide, malachite green phosphate absorbance;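 active = inhibition above about 50% at 20 µM, limit read from the data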;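 also: plate controls were DMSO wells with enzyme for no effect and wells lacking enzyme for full effect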
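Test system – truncated SCP-1 phosphatase (76-261aa) · Reagent – Phosphorylated 17-residue peptide substrate · Incubation – 45 min room-temperature reaction, 5 min colour, 30 min stabiliser · Detection – colorimetric phosphate reagent with accelerator and stabiliser, absorbance at 630 nm · Measure – % inhibition at 20 µM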
DNMT1 inh – human DNMT1 methyltransferase inhibitors, primary screen, biochemical, molecular beacon, fluorescence, HinP1I cleavage, uHTS | inhibition (reported as % activation of signal), % at 10 µM | hit rate 0.83% among 360,000 | DNA (cytosine-5)-methyltransferase 1 (Homo sapiens), P26358; in the data active = inhibition above about 50%
DNMT1 interf DR – spectral interference with molecular beacon fluorescence, dose response, artefact control for DNMT1 inhibitor project, biochemical, fluorescent molecular beacon. shares compounds with DNMT1 inh. spectral interference counter-screen. IC50, µM. AID 602382, 2012. 200 tested, under 10 active; call rule not given here
DNMT1 confirm – DNMT1 methyltransferase inhibitor retest, confirmation, biochemical, molecular beacon, fluorescence, single concentration; shares compounds with DNMT1 inh; DNMT1 molecular beacon HinP1I cleavage; inhibition, % at 10 µM; hit rate 8% among 2,300;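 active = average inhibition of at least 30% in the single-concentration confirmation test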
DNMT1 interf – counter-screen for DNMT1 inhibitors: spectral interference | shares compounds with DNMT1 inh | DNMT1 molecular beacon spectral interference counterscreen, fluorescence 485/520 | activation (fluorescence interference), % at 10 µM | hit rate 1% among 2,300;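 active = activation of at least 30% at 10 µM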;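 also: DNMT1 catalytic domain with a HinP1I cleavage step and a FAM/dabcyl DNA beacon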
The depositor's hits bear a star; . = no result given.

SMILES	STEP inh	GRK2 aptamer HTS	LMPTP block	SUMO1-SIM PPI	Scp-1 inhibitor	DNMT1 inh	DNMT1 confirm	DNMT1 interf	others
Cc1ccc(-n2nc3ccc(NC(=O)c4ccco4)cc3n2)cc1	2.7	0.0	3.3	29.2	-12.2	36.2	.	.
NC(=O)CC(NC(=O)c1cccc(Br)c1)c1ccc(N2CCN(c3ccccn3)CC2)c([N+](=O)[O-])c1 (stereo not given)	-1.7	0.0	0.8	-12.1	-6.5	102.6*	5.0	8.9
CC1=C/C(=C\c2ccc(Br)o2)C(=O)O1	24.3	96.0*	11.1	6.2	82.2*	105.7*	46.2*	-2.1	DNMT1 interf DR=>99
Cc1sc2nc(SCC(=O)N(C)Cc3ccccc3)n(-c3ccccc3)c(=O)c2c1C	5.0	1.0	4.9	-1.8	-11.2	70.4*	-1.1	-5.3
CCN(CC)CCNc1nc2c(c(=O)[nH]c(=O)n2C)n1CC(O)COc1ccc(Cl)cc1Cl (stereo not given)	5.6	0.0	-1.2	2.0	3.6	3.3	.	.
CCOc1cc(/C=C2\N=C(SCC)SC2=O)cc([N+](=O)[O-])c1OC(C)=O	11.4	2.0	5.4	6.9	0.2	0.7	.	.
COc1ccccc1C(=O)Nc1sc2c(c1C(=O)NCc1ccco1)CCCC2	-1.6	0.0	0.0	-2.0	-10.4	51.0*	-0.7	-4.2
COc1cc(NS(=O)(=O)c2ccc(NC(=S)NC(C)=O)cc2)nc(OC)n1	2.4	.	-2.2	10.7	12.6	53.8*	1.5	1.9
COc1ccc2nc3ccccc3nc2c1NC(=O)c1ccc(Cl)cc1Cl	-49.5	0.0	-4.0	-7.9	-4.1	56.6*	28.5	37.5*
Cc1[nH]n(-c2ncc(-c3ccc(Cl)cc3)s2)c(=O)c1C(c1ccc(Cl)cc1)C(C#N)C#N (stereo not given)	1.1	4.0	6.4	16.1	8.0	82.8*	8.3	0.3
C[C@@H](NC(=O)/C(C#N)=C/c1ccc(O)c(O)c1)c1ccccc1	-0.3	2.0	-1.0	-19.5	-8.8	7.4	.	.
Cc1cc(C)c2oc(-c3ccc(C)c(NC(=S)NC(=O)c4cccs4)c3)nc2c1	2.1	0.0	1.7	-0.3	-1.6	51.4*	5.2	-5.7
Cc1ccccc1NC(=O)CN1CCN(Cc2ccccc2)CC1	-3.8	2.0	-1.4	5.9	-3.9	78.7*	1.3	5.4
O=C(O)c1cc(O)c2c(c1)C(=O)c1cccc(O)c1C2=O	12.6	4.0	10.1	32.4	64.6*	69.4*	8.6	1.1
Cc1cc(=O)oc2cc(NC(=O)C(C)Oc3ccc(F)cc3)ccc12 (stereo not given)	0.0	0.0	0.1	3.5	-0.6	-3.5	.	.
O=C(/C=C/[C@H]1O[C@@H](n2cnc3c(NC(=O)c4ccccc4)ncnc32)[C@H](O)[C@@H]1O)NCC1CCCCC1	-0.3	.	-0.9	5.5	.	1.1	.	.
O=C(C[C@H]1C/C=C\C[C@H](NC(=O)OCC2c3ccccc3-c3ccccc32)C(=O)OC[C@H](Cc2ccccc2)NC1=O)N[C@H](CO)Cc1ccccc1	-4.3	0.0	-0.5	0.7	-4.4	51.3*	2.6	-2.6
CC(NC(=O)CN(c1ccc(F)cc1)S(C)(=O)=O)c1ccccc1 (stereo not given)	1.3	0.0	-0.8	-3.2	-6.0	0.3	.	.
CCC(=O)Nc1c(C#N)c2nc3ccccc3nc2n1C1CCCCC1	2.6	0.0	1.6	71.8*	28.4	93.8*	2.3	-0.6
O=C1NC(Cc2ccc(O)cc2)c2nc3ccc(F)cc3c(=O)n2-c2ncccc21 (stereo not given)	-0.8	.	-0.3	-4.3	.	5.7	.	.
N#Cc1c(SCC(=O)Nc2nccs2)nc2c(c1-c1ccco1)CCCC2	6.8	0.0	1.4	7.6	-2.0	59.8*	4.7	0.4
C/C(=N\NC(=O)c1ccc2c(c1)OCO2)c1ccc(O)cc1	-1.7	0.0	-0.9	-5.6	-12.3	81.0*	25.9	4.4
O=[N+]([O-])c1ccc(NN=Cc2cccc([N+](=O)[O-])c2)cc1	13.0	.	35.9	-13.7	-7.7	72.4*	3.7	-1.0
COc1ccc(OC)c(N2C(=O)c3cccnc3C2=O)c1	0.1	0.0	-1.0	-18.3	0.3	0.0	.	.
CCCCCCCC(=O)Nc1ccc(C(=O)N/N=C/c2cccc([N+](=O)[O-])c2)cc1	23.9	0.0	-0.5	-0.2	96.2*	77.8*	4.5	1.6
SMILES	STEP inh	GRK2 aptamer HTS	LMPTP block	SUMO1-SIM PPI	Scp-1 inhibitor	DNMT1 inh	DNMT1 confirm	DNMT1 interf	others
COc1ccc(N=Nc2ccc(N)nc2N)cc1	1.2	0.0	5.3	-38.5	-4.4	-1.6	.	.
COc1cccc(NC(=O)CSc2nnc(-c3ccoc3C)n2C)c1	-1.1	3.0	0.7	4.3	-3.4	-1.9	.	.
O=C(CNC(=O)c1ccc([N+](=O)[O-])cc1)N/N=C\c1ccc(OC(=O)c2ccccc2)cc1	1.1	0.0	2.2	-6.5	-4.8	85.3*	38.3*	-0.1	DNMT1 interf DR=>99
CN1CCS/C1=C\C=C1/SC(=S)N(CC(=O)O)C1=O	2.8	.	27.3	-244.6	8.7	62.9*	57.2*	59.9*
COc1ccc(Nc2c(CCc3ccccc3)nc3nc(C)cc(C)n23)cc1	.	.	1.9	0.4	.	.	.	.
CC1(C(=O)NS(=O)(=O)Cc2ccccc2C(F)(F)F)CCN1C(=O)c1ccco1 (stereo not given)	-1.0	.	0.0	0.1	.	7.2	.	.
O=C(NNC1CC(=O)N(c2ccccc2)C1=O)c1cccnc1 (stereo not given)	3.1	0.0	-0.9	1.4	-7.2	-1.7	.	.
COc1ccccc1-c1ccc(/C=C2/C=C(C)OC2=O)o1	0.4	0.0	1.9	-4.6	-12.2	-1.7	.	.
NC(=O)c1ccc(N=Nc2c(O)c3ccccc3[nH]c2=O)cc1	.	3.0	.	.	.	.	.	.
CC(=O)N=c1c(C#N)cc2c(=O)n3ccccc3nc2n1CCCOC(C)C	-1.5	0.0	1.0	-21.1	-4.2	8.4	.	.
